The values below come from PMC3472128 (Structure (London, England : 1993), 2012).

“Also recorded” adds a separate entry of the source.

For assay [1], the target named is four independent Nedd4L WW domains. The experiment in a line: ITC, Smad7 peptide vs independent Nedd4L WW domains. The format is binding, human. The note with it: each of the four independent WW domains, values shown in Figure 1B only. For orientation: Isothermal titration calorimetry measures the heat released or taken up as one component is titrated into another.

For assay [2], the target named is YAP WW1 domain (Homo sapiens, UniProt P46937). The assay can be described thus: ITC, Smad7 peptide vs YAP WW1. The format is binding.
YAP WW1 domain, sequence (P46937 163-206): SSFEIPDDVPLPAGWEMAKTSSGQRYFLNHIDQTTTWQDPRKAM
The target in assay [3] is T1, Smurf1 WW2 (Homo sapiens, UniProt Q9HCE7). The assay can be described thus: IM-MS, Smurf1 WW2 dimer population. The format is binding. The method in brief:
(§1)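 Traveling-wave ion mobility–mass spectrometry was run on the recombinant Smurf WW protein mixed with the Smad7 peptide. Monomer, dimer and trimer species carrying zero to three ligands were assigned by specific ionisation mass and characteristic drift time.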

Assay [4] has as its target T2, Smurf1 WW1-WW2 (Homo sapiens, UniProt Q9HCE7).
T2 sequence (Q9HCE7 233-314 isoform Q9HCE7-2): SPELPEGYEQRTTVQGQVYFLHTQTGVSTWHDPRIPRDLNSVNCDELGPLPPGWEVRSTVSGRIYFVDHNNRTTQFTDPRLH
The experiment in a line: ITC, Smad7 peptide vs Smurf1 WW1-WW2 pair. The format is binding. A digest of the protocol: (§2)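 Nano ITC was run at 5, 15 and 25 °C, in Tris and in ammonium acetate at pH 7. Kd and stoichiometry come from fits. Each run was done at least three times with two protein expression batches.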

Assay [5] concerns the target Nedd4L WW2 domain Lys378Glu (Homo sapiens, UniProt Q96PU5, K398E). The assay can be described thus: ITC, Smad7 peptide vs Nedd4L WW2 Lys378Glu. The format is binding.
Assay [6] addresses Nedd4L WW2 domain Lys378/Arg380 to Glu (Homo sapiens, UniProt Q96PU5, K398E/R400E). The assay can be described thus: ITC, Smad7 peptide vs Nedd4L WW2 double mutant. The format is binding.
For assay [7], the target named is T3, Smurf2 WW2-WW3 (Homo sapiens, UniProt Q9HAU4). The experiment in a line: IM-MS, complexes of Smurf2 WW2-WW3 with Smad7 peptide. The format is binding. Conditions: protein concentrations used in ITC (30–50 μM).
T3 sequence (Q9HAU4 250-333 limits assumed): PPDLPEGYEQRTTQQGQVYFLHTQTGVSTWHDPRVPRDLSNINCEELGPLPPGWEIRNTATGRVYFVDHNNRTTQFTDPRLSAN
Assay [8] concerns Smurf1 WW1-WW2 Arg243Ala. The experiment in a line: ITC, Smad7 peptide vs Smurf1 WW1-WW2 Arg243Ala. The format is binding, human.
Assay [9] has as its system Nedd4L WW domains. The experiment in a line: ITC, preferred Nedd4L WW domain for Smad7 peptide. The format is binding, human.
Assay [10] concerns the target T1, Smurf1 WW2. The experiment in a line: ITC, Smad7 peptide vs Smurf1 WW2. The format is binding.
Assay [11] relates to Smurf2 WW2. The assay can be described thus: ITC, Smad7 peptide vs Smurf2 WW2. The format is binding, human.
Assay [12] deals with Smurf1 WW2 domain Arg295Glu (Homo sapiens, UniProt Q9HCE7, R321E). The experiment in a line: ITC, Smad7 peptide vs Smurf1 WW2 Arg295Glu. The format is binding.
Smurf1 WW2 domain Arg295Glu, sequence (Q9HCE7 303-340 R321E limits assumed): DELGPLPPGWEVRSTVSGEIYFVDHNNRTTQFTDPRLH
For assay [13], the system named is Smurf1 WW1-WW2 Arg243Glu. The experiment in a line: ITC, Smad7 peptide vs Smurf1 WW1-WW2 Arg243Glu. The format is binding, human.
Assay [14] concerns three possible Nedd4L WW-WW pairs. The experiment in a line: ITC, Smad7 peptide vs Nedd4L WW-WW pairs. The format is binding, human.
Assay [15] deals with Smurf1 WW1. The assay can be described thus: ITC, Smad7 peptide vs Smurf1 WW1. It counts as binding, human.
Assay [16] has as its system Nedd4L WW2-WW3 pair. The experiment in a line: ITC, Smad7 peptide vs Nedd4L WW2-WW3 pair. It counts as binding, human.
Assay [17] deals with Nedd4L WW2-WW3 mutant constructs (bind only one PY site). The assay can be described thus: ITC, Smad7 peptide vs Nedd4L WW2-WW3 mutant constructs. It counts as binding, human. The note with it: two WW2-WW3 mutant constructs that bind only one PY site.
The target in assay [18] is T3, Smurf2 WW2-WW3. The experiment in a line: ITC, Smad7 peptide vs Smurf2 WW2-WW3 pair. The format is binding. The method in brief:
as §2

Assay [19] has as its target T2, Smurf1 WW1-WW2. The experiment in a line: IM-MS, complexes of Smurf1 WW1-WW2 with Smad7 peptide. The format is binding. The note with it: protein concentrations used in ITC (30–50 μM).
The test system of assay [20] is Smurf1 WW1-WW2 pair. The experiment in a line: NMR, Smad7 peptide binding to Smurf1. Also on record: species or system human. The note with it: triple resonance NMR; 285 K/298 K.
For assay [21], the system named is Smurf2. The assay can be described thus: NMR, Smad7 peptide binding to Smurf2. Also on record: species or system human. The note with it: triple resonance NMR; 285 K/298 K.
For assay [22], the target named is Smurf2 WW3 domain R312E (Homo sapiens, UniProt Q9HAU4, R312E). The assay can be described thus: ITC, Smad7 peptide vs Smurf2 WW3 R312E. The format is binding.
Smurf2 WW3 domain R312E, sequence (Q9HAU4 297-333 R312E limits assumed): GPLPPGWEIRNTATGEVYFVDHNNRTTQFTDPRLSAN
The target in assay [23] is Nedd4L WW2 domain Arg380Glu (Homo sapiens, UniProt Q96PU5, R400E). The assay can be described thus: ITC, Smad7 peptide vs Nedd4L WW2 Arg380Glu. It counts as binding.
Nedd4L WW2 domain Arg380Glu, sequence (Q96PU5 384-423 R400E): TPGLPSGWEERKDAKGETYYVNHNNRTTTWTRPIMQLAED
The test system of assay [24] is Smurf1 WW1-WW2 Gln249Glu. The experiment in a line: ITC, Smad7 peptide vs Smurf1 WW1-WW2 Gln249Glu. It counts as binding, human.
For assay [25], the system named is Smurf1 WW1-WW2 Gln247 and Gln249 to Glu. The assay can be described thus: ITC, Smad7 peptide vs Smurf1 WW1-WW2 Gln247 and Gln249 to Glu. The format is binding, human.
The test system of assay [26] is Smurf1 WW1. The experiment in a line: IM-MS, Smurf1 WW1 dimer population. It counts as binding, human. The method in brief: as §1
For assay [27], the system named is YAP WW2. The experiment in a line: ITC, Smad7 peptide vs YAP WW2. The format is binding, human. Conditions: 15°C, weaker than YAP WW1.
Assay [28] has as its target YAP WW1-WW2 pair (Homo sapiens, UniProt P46937). The assay can be described thus: ITC, YAP WW1-WW2 pair. It counts as binding.
Assay [29] relates to HA-YAP. The experiment in a line: Immunoprecipitation of Smad7 with HA-YAP in HEK293T cells. It counts as cell-based, human. Conditions: full-length Smad7 wild type or variants with HA-YAP. The method in brief:
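HEK293T cells were transfected with epitope-tagged constructs (HA-YAP with full-length Smad7 wild type or variants) and treated where indicated with TGF-β1 at 100 pM. Lysates were immunoprecipitated with anti-Flag antibody, then immunoblotted with antibodies against the tags.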

YAP WW1-WW2 pair, sequence (P46937 163-266 limits assumed): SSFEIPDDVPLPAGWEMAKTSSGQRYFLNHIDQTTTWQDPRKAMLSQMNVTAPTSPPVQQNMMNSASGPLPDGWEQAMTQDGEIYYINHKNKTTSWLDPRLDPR
Nedd4L WW2 domain Lys378/Arg380 to Glu, sequence (Q96PU5 384-423 K398E/R400E): as the sequence (Q96PU5 384-423 R400E) above, with K15E counted along it
Nedd4L WW2 domain Lys378Glu, sequence (Q96PU5 384-423 K398E): as the sequence (Q96PU5 384-423 R400E) above, with K15E, E17R counted along it

For orientation: Kd means the free concentration of one partner at which half of the binding sites on the other are occupied at equilibrium, for simple one-to-one binding. A high value points to a looser complex. What is called stoichiometry N is the number of molecules, sites or subunits per partner or assembly. Ac-ELESPPPPYSRYPMD-NH2 [Smad7 peptide]: the dissociation constants result is “in the μM range” in [1] and “in the μM range” in [14] (three possible WW-WW pairs, values shown in Figure 1B only). Also, the Kd is 6.9 ± 0.28 µM in assay [2]; 1.7 ± 0.3 µM in assay [4] (affinity (KD), ITC, 15 °C, Tris buffer (Figure 1C), at least three times, two protein expression batches); 23.5 ± 1.5 µM in assay [5]; 27.3 ± 2.2 µM in assay [6]; 4.1 ± 0.6 µM in assay [10]; 48.6 ± 6.4 µM in [12]. In addition, the dissociation constant (Kd) came to 1.7 ± 0.3 µM in assay [18] (affinity (KD), ITC, 15 °C); 34.2 ± 1.6 µM in [22]; 15.4 ± 3.5 µM in assay [23]; 9.8 ± 0.9 µM in [28]. Further, the “preferred WW domain” value is reported as “YAP WW1 domain preferentially binds” in assay [2] (ITC, 15°C) and “preferentially uses WW2” in assay [9]. Besides, the “dimer population in the presence of peptide” value in assay [3] was “reduced”; in [26], “unaffected”. Moreover, the stoichiometry in [4] (ITC, 15 °C, Tris buffer) is on record as 0.7; in assay [4] (ITC, all temperatures) it was < 1; in assay [10] (ITC, independent WW2, 15 °C, Tris buffer) it was 1; in [18] (ITC, all temperatures), < 1. Also, the “affinity increase due to the WW domain pair” value in assay [4] (pair versus Smurf1 WW2 at a given temperature) and in assay [18] (pair versus Smurf2 WW3 at a given temperature) was “about 2 fold” each time. The species detected entry in assay [7] is “dimers with one or with two bound ligands and trimers”; in assay [19], “monomeric complexes, protein dimers bound to only one ligand, dimers bound to two ligands and higher order species; also recorded: dimers with one or with two bound ligands and trimers”. In addition, the reduction of affinity in assay [8] amounted to 3 fold; in assay [13] it was 10 fold; in assay [24], 3 fold; in [25], 3 fold. The affinity entry in assay [11] and in assay [15] was “very low affinity” throughout. The “decrease of binding affinity” value in [12] (R295E versus wild type) is given as “approximately 8 fold”. Besides, the “effect of domain pairs on affinity” value in assay [14] (in vitro, versus single domains) is recorded as “does not increase the affinity in vitro”. For the same substance, in [16], the “stoichiometry (peptide per protein)” value is on record as “two equivalents of peptide per protein”. Besides, the peptide affinity entry in assay [17] was “close to those of the single domains”. The “WW domain used for interaction” value is “using the WW2 domain” in assay [20] and “the WW3 for Smurf2” in assay [21]. The “dissociation constant relative to WW1” value in assay [27] came to 9 fold. The “affinity, WW1-WW2 pair versus independent WW1” value in [28] (ITC) is on record as “binds slightly worse than the isolated WW1”. Further, in [28] (ITC, 15°C), the “stoichiometry N” value was found to be 1.

As for “Smad7: full-length protein Smad7 (wild type), flag epitope-tagged, expressed in HEK293T”, the “binding to HA-YAP in immunoprecipitation” value in assay [29] is listed as “binding is observed”.
